# Reference: ChEMBL document CHEMBL1126191, “New antiinflammatory agents. 2. 5-Phenyl-3H-imidazo[4,5-c][1,8]naphthyridin-4(5H)-ones: a new class of nonsteroidal antiinflammatory agents with potent activity like glucocorticoids” (J Med Chem, 1992)
# Columns and labels:
# Rattus norvegicus [1] = assay: Antiinflammatory effect (oral administration), on rat reversed passive Arthus reaction-induced paw edema at 5 mg/kg; type: functional
# Summary of the method: (§1)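 Reversed passive Arthus: male Wistar rats (~150 g, n=5) were dosed orally with compound in 5% arabic gum. Paw volume was measured by plethysmograph before dosing and 2 h after antigen. % inhibition was calculated vs controls, and ED50 came from log-dose linear regression.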
# Rattus norvegicus [2] = assay: Antiinflammatory effect (oral administration), on zymosan-induced rat paw edema at 25 mg/kg; type: functional
# Summary of the method: (§2)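 Oral dosing in 5% arabic gum suspension to male Wistar rats (~150 g, n=5) 1 h before subplantar injection of 1% zymosan in saline into the hind paw. Paw volume was read by plethysmograph before dosing and 4 h after zymosan.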
# Mus musculus = assay: Acute lethal toxicity (peroral administration), determined by observing the mortality for 7 days after the administration in mouse; type: organism-based; details: in vivo, po, 168 h
# Summary of the method: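 Male dd mice of 20-25 g, three per group, given compound by mouth once. Mortality followed for 7 days, and the minimum lethal dose (MLD) was recorded in mg/kg po.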
# Rattus norvegicus [3] = assay: Antiinflammatory effect in rat paw edema model following 50 mg/kg p.o. administration.; type: functional; details: route oral
# Rattus norvegicus [4] = assay: Antiinflammatory effect of the compound(oral administration) on rat paw edema model(carrageenan-induced paw edema) at 50 mg/kg; type: functional
# Rattus norvegicus [5] = assay: Oral dose required for antiinflammatory effect on zymosan induced rat paw edema.; type: functional; summary of the method: as §2
# Rattus norvegicus [6] = assay: Dose of the compound (oral administration) showing antiinflammatory effect on rat paw edema model (carrageenan-induced paw edema, CPE); type: functional
# Rattus norvegicus [7] = assay: Dose of the compound (oral administration) showing antiinflammatory effect on rat paw edema model (reversed passive Arthus reaction-induced paw edema, RPAR); type: functional; summary of the method: as §1
# Rattus norvegicus [8] = assay: Antiinflammatory effect (oral administration) on rat paw edema model (reversed passive Arthus reaction-induced paw edema) at 10 mg/kg; type: functional; summary of the method: as §1
# Rattus norvegicus [9] = assay: Antiinflammatory effect (oral administration) on rat paw edema model (reversed passive Arthus reaction-induced paw edema) at 100 mg/kg; type: functional; summary of the method: as §1
# Rattus norvegicus [10] = assay: Antiinflammatory effect of the compound (oral administration) on rat paw edema model (reversed passive Arthus reaction-induced paw edema, RPAR); type: functional; summary of the method: as §1
# Rattus norvegicus [11] = assay: Antiinflammatory effect (oral administration) on rat paw edema model (zymosan-induced paw edema) at 50 mg/kg; type: functional; summary of the method: as §2
# Rattus norvegicus [12] = assay: Antiinflammatory effect (oral administration) on rat paw edema model (carrageenan-induced paw edema) at 50 mg/kg; type: functional
# Rattus norvegicus [13] = assay: Antiinflammatory effect (oral administration) on rat paw edema model (reversed passive Arthus reaction-induced paw edema) at 5 mg/kg; type: functional; summary of the method: as §1
# Rattus norvegicus [14] = assay: Antiinflammatory effect of the compound(oral administration) on rat paw edema model(zymosan-induced paw edema) at 50 mg/kg; type: functional; summary of the method: as §2
SMILES,inhibition in vivo at 5 mg/kg (Rattus norvegicus [1]) [%],inhibition in vivo at 25 mg/kg (Rattus norvegicus [2]) [%],MLD (Mus musculus) [mg/kg],inhibition in vivo at 50 mg/kg (Rattus norvegicus [3]) [%],inhibition in vivo at 50 mg/kg (Rattus norvegicus [4]) [%],ED40 (Rattus norvegicus [5]) [mg/kg],ED40 (Rattus norvegicus [6]) [mg/kg],ED50 (Rattus norvegicus [7]) [mg/kg],other results
CC(c1ccccc1)n1cnc2c3cccnc3n(-c3ccccc3)c(=O)c21 (centres undefined),14.9,1.6,> 300,3.5,–,–,–,–,–
Cc1nc2c3cccnc3n(-c3ccccc3)c(=O)c2n1Cc1ccccc1,6.5,19.2,–,–,4.7,–,–,–,–
O=C(O)Cn1cnc2c3cccnc3n(-c3ccccc3)c(=O)c21,3.3,5.1,–,10.8,–,–,–,–,–
O=c1c2c(ncn2Cc2ccccc2)c2cccnc2n1-c1ccccc1,79.7,68.3,> 300,–,63,0.37,5.3,0.47,–
Cc1cccc(Cn2cnc3c4cccnc4n(-c4ccccc4)c(=O)c32)c1,–,33.3,–,–,18.4,–,–,–,inhibition in vivo at 10 mg/kg (Rattus norvegicus [8]): 33.5%
CCOC(=O)Cn1cnc2c3cccnc3n(-c3ccccc3)c(=O)c21,9.9,5,–,–,23.1,–,–,–,–
CC(C)n1cnc2c3cccnc3n(-c3ccccc3)c(=O)c21,13.3,62.4,200,43.1,–,12.7,–,–,–
COc1cccc(Cn2cnc3c4cccnc4n(-c4ccccc4)c(=O)c32)c1,–,43.5,–,13,–,–,–,–,inhibition in vivo at 10 mg/kg (Rattus norvegicus [8]): 24%
NC(=O)N1C(=O)/C(=C(\O)c2cccs2)c2cc(Cl)ccc21 [TENIDAP],–,–,> 300,–,–,41.2,14.8,–,inhibition in vivo at 100 mg/kg (Rattus norvegicus [9]): 4.8%
CC(O)Cn1cnc2c3cccnc3n(-c3ccccc3)c(=O)c21 (centres undefined),61.8,74.7,300,–,48,4.5,7.8,1.9,–
CC(=O)OCCn1cnc2c3cccnc3n(-c3ccccc3)c(=O)c21,–,41.6,> 300,–,42.2,19.4,40.3,–,inhibition in vivo at 10 mg/kg (Rattus norvegicus [8]): 11.8%
CCCn1cnc2c3cccnc3n(-c3ccccc3)c(=O)c21,–,61.2,200,–,57.3,1.3,15.9,2,Inhibition (Rattus norvegicus [10]): 74.4%
COc1ccc(Cn2cnc3c4cccnc4n(-c4ccccc4)c(=O)c32)cc1,59.2,66.9,> 300,37.8,–,0.93,–,2.3,–
CCCCn1cnc2c3cccnc3n(-c3ccccc3)c(=O)c21,49.9,55.5,300,–,45.8,2.1,15.4,4.8,–
CCN(CC)CCCn1cnc2c3cccnc3n(-c3ccccc3)c(=O)c21,11.1,17.4,–,7.2,–,–,–,–,–
O=c1c2c(ncn2Cc2ccc([N+](=O)[O-])cc2)c2cccnc2n1-c1ccccc1,22.2,45.6,> 300,35.9,–,3.5,–,–,–
O=c1c2ncn(Cc3ccccc3)c2c2cccnc2n1-c1ccccc1,1.5,4.7,> 300,–,–,–,–,–,–
O=c1c2c(ncn2CC2CCCCC2)c2cccnc2n1-c1ccccc1,–,49.8,> 300,34.7,–,11.8,–,5.7,inhibition in vivo at 10 mg/kg (Rattus norvegicus [8]): 62.9%
O=c1c2c(ncn2CCc2ccccc2)c2cccnc2n1-c1ccccc1,–,25.7,> 300,2.2,–,–,–,–,inhibition in vivo at 10 mg/kg (Rattus norvegicus [8]): 5.6%
O=c1c2c(ncn2Cc2ccccc2Cl)c2cccnc2n1-c1ccccc1,20.8,27.3,–,14.9,–,–,–,–,–
CC(=O)Cn1cnc2c3cccnc3n(-c3ccccc3)c(=O)c21,57.7,53.7,> 200,–,41.3,3.9,40,4.5,–

SMILES,inhibition in vivo at 5 mg/kg (Rattus norvegicus [1]) [%],inhibition in vivo at 25 mg/kg (Rattus norvegicus [2]) [%],MLD (Mus musculus) [mg/kg],inhibition in vivo at 50 mg/kg (Rattus norvegicus [3]) [%],inhibition in vivo at 50 mg/kg (Rattus norvegicus [4]) [%],ED40 (Rattus norvegicus [5]) [mg/kg],ED40 (Rattus norvegicus [6]) [mg/kg],ED50 (Rattus norvegicus [7]) [mg/kg],other results
C[C@]12C=CC(=O)C=C1CC[C@@H]1[C@@H]2[C@@H](O)C[C@@]2(C)[C@H]1CC[C@]2(O)C(=O)CO [PREDNISOLONE],–,–,> 300,–,–,1.2,4.7,74.2,–
O=c1c2c(ncn2Cc2cccc(Br)c2)c2cccnc2n1-c1ccccc1,–,–,–,26.9,–,–,–,–,inhibition in vivo at 10 mg/kg (Rattus norvegicus [8]): 17.2%
O=c1c2c(ncn2Cc2cccc([N+](=O)[O-])c2)c2cccnc2n1-c1ccccc1,43.9,35.7,–,33.1,–,–,–,–,–
O=c1c2c(nc(-c3ccccc3)n2Cc2ccccc2)c2cccnc2n1-c1ccccc1,–,–,–,–,–,–,–,–,inhibition in vivo at 50 mg/kg (Rattus norvegicus [11]): -4%; inhibition in vivo at 50 mg/kg (Rattus norvegicus [12]): 0%; inhibition in vivo at 5 mg/kg (Rattus norvegicus [13]): 1.2%
O=c1c2c(ncn2CCCN2CCOCC2)c2cccnc2n1-c1ccccc1,-3.5,22.4,–,–,9.7,–,–,–,–
CCOCCn1cnc2c3cccnc3n(-c3ccccc3)c(=O)c21,50.3,57.4,> 300,–,56.7,6,15.5,3.2,–
Cn1cnc2c3cccnc3n(-c3ccccc3)c(=O)c21,45,–,100,–,40,–,–,–,–
CCCCCCn1cnc2c3cccnc3n(-c3ccccc3)c(=O)c21,51.1,33.5,> 300,–,35.2,–,–,4.9,–
CCn1cnc2c(=O)n(-c3ccccc3)c3ncccc3c21,3.5,13.5,> 300,–,–,–,–,–,–
Cc1ccc(C)c(Cn2cnc3c4cccnc4n(-c4ccccc4)c(=O)c32)c1,-3.5,10.1,–,1.2,–,–,–,–,–
O=c1c2c(ncn2CCCO)c2cccnc2n1-c1ccccc1,41.3,58.1,> 300,–,42.6,4.8,33.5,3.7,–
CCn1cnc2c3cccnc3n(-c3ccccc3)c(=O)c21,–,77.5,100,–,58.2,1.6,13.9,1.9,inhibition in vivo at 10 mg/kg (Rattus norvegicus [8]): 86.9%
COC(=O)c1ccc(Cn2cnc3c4cccnc4n(-c4ccccc4)c(=O)c32)cc1,9.2,–,–,–,8.7,–,–,–,inhibition in vivo at 50 mg/kg (Rattus norvegicus [14]): 9.9%
Cc1ccc(Cn2cnc3c4cccnc4n(-c4ccccc4)c(=O)c32)cc1,67.4,56.2,> 300,39.2,–,3.5,–,1.9,–
CC(C)n1cnc2c(=O)n(-c3ccccc3)c3ncccc3c21,32,–,> 300,–,–,–,–,–,–
Oc1c2ncnc-2c2cccnc2n1-c1ccccc1,15.4,–,> 300,–,–,–,–,–,–
C=CCn1cnc2c3cccnc3n(-c3ccccc3)c(=O)c21,22.7,67.3,> 300,–,67.8,2.7,21.9,–,–
O=c1c2c(ncn2C/C=C/c2ccccc2)c2cccnc2n1-c1ccccc1,17.5,34.2,> 300,26.3,–,–,–,–,–
CC(C)Cn1cnc2c3cccnc3n(-c3ccccc3)c(=O)c21,61.8,69.7,300,–,57.4,0.19,9.1,0.97,–
O=c1c2c(ncn2Cc2ccc(Cl)cc2)c2cccnc2n1-c1ccccc1,15.1,42.8,> 300,21.3,–,20.3,–,–,–
